Data reported in PubChem BioAssay.
Unmarked numbers belong to inactive results. Records with an inconclusive call do not appear. Active and inactive are the calls of the source.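 How the source made its calls, unless noted: active means viability at or below 27.92% in each of two runs, the all-compound median minus 4 SD; inconclusive means no clear call, values can overlap the other calls; inactive means the rest.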

Legend:
[1] = S. cerevisiae growth inhibition in permissive medium (OD615), pilot counter-assay for S. cerevisiae lifespan shortening project, permissive growth control (AID 705;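 active means growth inhibition above 25% in both replicates, a cutoff set 3 SD above the mean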); conditions: OD615, 24 h, at 10 µM, hits give high values
Summary of the method: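 System: Engineered DeaD yeast | Buffer or medium: SC raffinose/galactose permissive medium | Doses: 10 µM single dose, 0.25% DMSO | Times: 24 h exposure, 30 °C | Measured by: OD615 turbidity read | Read-out: Yeast growth inhibition indicated by reduced 24 h OD615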

[2] = S. cerevisiae growth inhibition in restrictive medium, OD615, pilot screen, restrictive growth control, yeast lifespan reduction project (AID 706;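 active means growth inhibition above a set limit, 3 SD over mean compound inhibition, in both replicates, cut at about 43% in these data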;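 further: modified DeaD lifespan yeast strain shifted to restrictive glucose medium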); conditions: OD615, 48 h, at 10 µM, hits give high values
Summary of the method: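 Assay system: engineered S. cerevisiae DeaD strain; Buffer or medium: CSMM-D glucose medium; Dosing: 10 µM compound, 0.25% DMSO; Times: cell pre-growth 4 h, compound exposure 48 h, 30 °C; Detection: absorbance (optical density) measured at 615 nm.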

[3] = doxorubicin toxicity protection in MRP-1 cells – H69AR cells, CellTiter-Glo, duplicate, MRP-1 activator project, pilot screen (AID 807;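 active means viability increase at or above a cutoff of the median across tested compounds plus 3 SD, cut at about 8.5% in these data, passing the limit was not always enough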;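 further: compound pretreatment 18-22 h then 72 h combined with doxorubicin; 0% = doxorubicin alone and 100% = vehicle without doxorubicin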); conditions: H69AR viability with doxorubicin, CellTiter-Glo luminescence; at 10 µM; hits give high values
[4] = viability of HCT116 without oncogenic beta-catenin – human colon tumor cells, pilot screen (AID 823;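 active means cell viability at or below a set limit in both duplicate runs, the limit being the all-compound median minus 4 SD, cut at about 23% in these data, passing the limit was not always enough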;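 further: 0% = wells killed by 20 µM Hyamine and 100% = untreated DMSO cell wells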); conditions: HCT116 beta-catenin knockout viability, CellTiter-Glo, 60 h; at 10 µM; hits give low values
[5] = viability of PTEN-null HCT116 cells – cell-based, HCT116 clonal line, CellTiter-Glo, pilot screen (AID 824); conditions: HCT116 PTEN-deleted viability, 60 h, at 10 µM, hits give low values;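 further: 0% = 20 µM Hyamine control and 100% = vehicle cell control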
[6] = RAM pathway blockade in budding yeast – dse1pr::URA3 reporter, 5-FOA selection, pilot screen (AID 869;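 active means inhibition over a set limit, the all-compound mean plus 3 SD, in both replicate runs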;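 further: 0% = DMSO wells with no growth and 100% = 10 µM 1-NA-PP1 with full growth; RAM network block rescues cells from 5-FOA so hits raise OD615 growth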); conditions: S. cerevisiae dse1pr::URA3 5-FOA growth, OD615, 2 d; at 10 µM; hits give high values; strain carries analog-sensitive mutant Cbk1 kinase
[7] = RAM signaling pathway blockade in yeast – S. cerevisiae, Pdr1DBD-CYC8 efflux-inhibited sensitized strain, primary screen (AID 1298;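 active means RAM network inhibition above 8.4% in each of two replicates, 3 SD over the compound average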;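 further: 0% = DMSO untreated cells without growth and 100% = 10 µM 1-NA-PP1 full growth; higher means more yeast growth rescued from 5-FOA killing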); conditions: S. cerevisiae cbk1-as DSE1-URA3 strain, 5-FOA growth OD615, 2 d; at 50 µM; hits give high values

Structure (SMILES)	growth inhibition [1]	growth inhibition [2]	viability increase [3]	viability [4]	viability [5]	inhibition [6]	RAM network inhibition [7]
COc1cc(C2C(C(=O)OC(C)C)=C(C)Nc3ncnn32)cc(OC)c1OC (configuration not stated)	-8.66%	-10.4%	-3.15%	100%	96.8%	1.19%	1.44%
COCCNC(=O)COc1ccccc1Cl	-8.43%	0.04%	-1.02%	95.4%	93.8%	0.815%	1.81%
Cc1cc(C)n(-c2nc3ccccc3c3nc(C)nn23)n1	-10.5%	-2.51%	-0.57%	104%	101%	0.195%	4.75%
O=C(CSc1cn(CCNC(=O)c2cccs2)c2ccccc12)NCC1CCCO1 (configuration not stated)	-13.8%	-23.4%	0.16%	96.2%	96.1%	1.61%	1.6%
CC(=O)N(c1ccccc1)C1SC(=O)N(c2ccccc2)C1=O (configuration not stated)	-15.9%	-9.37%	-0.06%	97.9%	99.7%	3.73%	6.65%
COC(=O)CC1Oc2ccccc2N(Cc2ccccc2)C1=O (configuration not stated)	-21.8%	-15.5%	-0.13%	92.2%	92.5%	1.56%	3.83%
CCN1c2ccccc2NC2C1C(C(C)=O)C(=O)N2c1ccc(Cl)cc1 (configuration not stated)	-2.96%	-9.21%	-5.03%	84.3%	72.2%	1.32%	5.6%
Cc1cc(C(F)(F)F)nc(NCc2ccc(F)cc2)n1	-1.39%	-13%	-1.57%	90.5%	86.7%	1.39%	0.79%
COc1ccc(Nc2cc(C)nc3nc(C)nn23)c(OC)c1	-2.91%	4.67%	-1.65%	109%	106%	0.83%	0.32%
COc1cc(OC)cc(-c2cc(NC(C)=O)n[nH]2)c1	-4.33%	6.38%	-3.17%	90.8%	91.3%	0.965%	4.1%
CCc1c(C)sc(NC(=O)c2cccs2)c1C(=O)OC(C)C	-3.37%	5.3%	4.48%	77.5%	79.1%	1.9%	5.72%
COc1ccccc1NC=C1C(=O)OC(C)(C)OC1=O	-17.5%	-7.71%	-2.6%	91%	101%	0.955%	2.48%
C=CCNc1nc2c(c(=O)n(C)c(=O)n2C)n1CC	1.76%	3.36%	-2.38%	107%	99.1%	2.24%	3.73%
CCC1(C(=O)O)NC(c2cc(OC)ccc2O)C2C(=O)N(Cc3ccccc3)C(=O)C21 (configuration not stated)	2.51%	-7.93%	-0.32%	102%	99.8%	0.37%	1.51%
Cc1nccn1-c1ncnc2sc3c(c12)CCCC3	-7.46%	0.84%	-3.49%	95.3%	93.5%	1.15%	2.86%
COc1cc(C(=O)NCC(c2cccnc2)N2CCN(c3ccccc3)CC2)cc(OC)c1OC (configuration not stated)	-6.31%	-10.5%	-4.26%	98.4%	92.5%	2.09%	2.64%
COC(=O)C1=C(C)N2C(=O)CSC2=NC1c1ccc2c(c1)OCO2 (configuration not stated)	5.86%	53.2% (active)	0.55%	93.3%	98.8%	0.03%	0.78%
CCOC(=O)C1CCN(c2cc(=O)n(Cc3ccc(F)cc3)c(=O)[nH]2)CC1	-11%	-17.4%	-0.81%	96.8%	88.5%	3.19%	5.11%

Structure (SMILES)	growth inhibition [1]	growth inhibition [2]	viability increase [3]	viability [4]	viability [5]	inhibition [6]	RAM network inhibition [7]
COc1ccccc1-c1nnc(SCC(=O)N2CCOCC2)o1	-12.5%	0.015%	-3.69%	93.8%	95.7%	1.75%	2.61%
O=C(O)c1ccccc1SC1CC(=O)N(C2CCCCC2)C1=O (configuration not stated)	-14.3%	-1.75%	-2.78%	90.7%	94.3%	1.17%	1.06%
CCOc1ccc(/C(=N\O)C(C)NO)cc1 (configuration not stated)	-16.4%	-10.4%	1.06%	87.9%	97.1%	0.925%	3.88%
CC(=O)Nc1ccc(NC2(C)C(=O)c3ccccc3C2=O)cc1	-0.27%	-3.77%	-1.88%	99.4%	102%	1.94%	1.23%
COc1cccc(C2CC(=O)N3CN(c4cccc(Cl)c4C)CSC3=C2C#N)c1OC (configuration not stated)	5.33%	19.4%	-4.11%	73.2%	63.9%	3.38%	7.39%
O=C(Nc1ccc2c(c1)OCO2)c1cc(C2CC2)on1	-12.5%	-18%	-3.41%	84.9%	88.8%	1%	3.09%
COc1cccc(N(CC(=O)Nc2cccc(F)c2)S(C)(=O)=O)c1	-5.09%	-12.3%	-1.38%	91.1%	97.5%	0.965%	3.51%
CCC(=O)NC(c1ccccc1)c1nc2ccccc2[nH]1 (configuration not stated)	-12.9%	-14.2%	-0.96%	100%	97.4%	1.48%	0.62%
Cc1nc2sc(C(c3ccccc3)N3CCN(CCO)CC3)c(O)n2n1 (configuration not stated)	-5.65%	-2.6%	-1.6%	106%	98.6%	1.32%	4.51%
COc1ccc2c(c1)c(CCN1C(=O)c3ccccc3C1=O)cn2C(=O)c1ccco1	-5.41%	0.45%	-4.3%	85.7%	85.9%	2.02%	4.8%
Cn1c(=O)c2c(nc(N3CCN(Cc4ccccc4)CC3)n2CCSc2ncccn2)n(C)c1=O	-9.24%	-14%	-0.19%	100%	106%	1.07%	2.77%
COc1ccc(-n2ncc3c(N(C)C4CCCCC4)ncnc32)cc1	-13.1%	-9.66%	-3.73%	85.5%	77.9%	1.76%	4.58%
CCCCn1c(CNC(=O)C(C)(C)C)nc2ccccc21	-11.1%	-12%	-1.15%	98%	98.9%	0.25%	5.15%
COc1ccc(N(CC(=O)Nc2ccc(C)cn2)S(=O)(=O)c2c(C)nn(C)c2C)cc1	-17.5%	-9.45%	-1.95%	97.5%	96.2%	0.055%	5.27%
COc1ccc(-c2cn3c(C)c(C(=O)N4CCN(c5ccccc5F)CC4)sc3n2)cc1	2.91%	-0.695%	0.81%	78.9%	78%	2.13%	18.2% (active)
CC1CCc2nn(CC(=O)Nc3c(F)cc(F)cc3Br)cc2C1 (configuration not stated)	-5.22%	-6.17%	2.17%	102%	90.3%	1.84%	1.57%
CCCCCCSc1nc2c(c(=O)[nH]c(=O)n2C)n1C	-0.55%	22.7%	-4.63%	82%	90.3%	0.395%	1.1%
CCN1C(=O)c2cccc3c(NC(=O)c4ccc(S(=O)(=O)N5CCOCC5)cc4)ccc1c23	14.5%	3.86%	-6.36%	65.6%	65.8%	1.11%	2.6%
